Assay [1] deals with Mus musculus. In words: Antitumor activity in CF1 mice bearing Ehrlich ascites carcinoma measured as percent ascrit packed cell volume at 8 mg/kg. Type of assay: functional. The essentials: (§1)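 Male CF1 mice (22–25 g) received 2 × 10⁶ Ehrlich carcinoma cells ip on day 0. Dosing was ip daily on days 1–8, with sacrifice on day 9. Ascites fluid volume per mouse and ascrit (packed cell volume) were measured for each group. Vehicle was 0.05% Tween 80, or 5% absolute EtOH in 0.05% Tween 80, used for both compound and control. 6-Mercaptopurine was the positive control.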

Assay [2] relates to Mus musculus. In words: Antitumor activity in CF1 mice bearing Ehrlich ascites carcinoma measured as ascites volume at 5 mg/kg. Type of assay: functional. The method in brief:
as §1

Assay [3] relates to Mus musculus. In words: (§2) Antitumor activity in CF1 mice bearing Ehrlich ascites carcinoma measured as percentage inhibition at 8 mg/kg. Format: functional. The essentials:
(§3)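 In the Ehrlich ascites model, male CF1 mice (22–25 g) received 2 × 10⁶ cells ip on day 0 and compound ip on days 1–8, with a vehicle of 0.05% Tween 80 ± 5% EtOH. Ascites volume and ascrit were taken on day 9. % inhibition = 100 − [(vol × ascrit, treated)/(vol × ascrit, control)], with >80% taken as significant.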

In assay [4] the test system is Mus musculus. In words: Anti tumor activity in mice bearing lymphocytic leukemia P-388 at 1 mg/kg. Format: functional. The essentials: (§4)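 Male BDF1 mice (20–23 g) were inoculated ip with 1 × 10⁶ P-388 leukemia cells on day 0. Compound was given ip once daily on days 1–14 in 0.05% Tween 80 vehicle, with a vehicle control group and 5-fluorouracil as positive control. Activity was scored as % T/C, average days survived treated/control, with >125% taken as significant.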

The test system of assay [5] is Mus musculus. In words: Antitumor activity in CF1 mice bearing Ehrlich ascites carcinoma measured as percentage inhibition at 5 mg/kg. Type of assay: functional. The essentials:
(§5)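 Ehrlich ascites model in male CF1 mice (22–25 g): 2 × 10⁶ cells ip on day 0, ip dosing days 1–8, kill on day 9. Percent inhibition = 100 − [(treated volume × treated ascrit)/(control volume × control ascrit)]. Greater than 80% was taken as significant. Vehicle was 0.05% Tween 80, alone or with 5% absolute EtOH. 6-Mercaptopurine was the positive control.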

Assay [6] deals with Mus musculus. In words: Average days survived for treated / average days survived for control at 1 (mg/kg); 10/9.2. Type of assay: functional.
Assay [7] has as its system Mus musculus. In words: Antitumor activity in CF1 mice bearing Ehrlich ascites carcinoma measured as percent ascrit packed cell volume at 1 mg/kg. Type of assay: functional. The method in brief: (§6)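 CF1 male mice (22–25 g) were inoculated ip with 2 × 10⁶ Ehrlich cells on day 0 and treated ip on days 1–8 in 0.05% Tween 80 or 5% EtOH/0.05% Tween 80 vehicle. On day 9 the mice were sacrificed, and the ascrit (packed cell volume) of the ascites fluid was determined.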

Assay [8] has as its system Mus musculus. In words: Antitumor activity in CF1 mice bearing Ehrlich ascites carcinoma measured as ascites volume at 1 mg/kg. Type of assay: functional. The essentials:
(§7)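 Ehrlich ascites cells (2 × 10⁶) were implanted ip in male CF1 mice (22–25 g) on day 0. Dosing was ip on days 1–8 in 0.05% Tween 80 or 5% EtOH/0.05% Tween 80, with vehicle controls. Mice were killed on day 9, and ascites fluid volume per mouse was measured.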

Assay [9] has as its system Mus musculus. In words: Antitumor activity in CF1 mice bearing Ehrlich ascites carcinoma measured as percent ascrit packed cell volume at 10 mg/kg. Format: functional. The method in brief: as §6
In assay [10] the test system is Mus musculus. In words: Antitumor activity in CF1 mice bearing Ehrlich ascites carcinoma measured as survivors on day 9 at 10 mg/kg; 6/6. Format: functional.
Assay [11] deals with Mus musculus. In words: Antitumor activity in CF1 mice bearing Ehrlich ascites carcinoma measured as survivors on day 9 at 1 mg/kg; 6/6. Format: functional.
Assay [12] concerns Mus musculus. In words: Antitumor activity in CF1 mice bearing Ehrlich ascites carcinoma measured as percent ascrit packed cell volume at 5 mg/kg. Format: functional. The method in brief:
as §1

Assay [13] relates to Mus musculus. In words: Antitumor activity in CF1 mice bearing Ehrlich ascites carcinoma measured as percentage inhibition at 10 mg/kg; IA= inactive. Format: functional, organism-based. Also on record: dose 10 mg/kg. The essentials:
as §3

For assay [14], the system named is Mus musculus. In words: Antitumor activity in CF1 mice bearing Ehrlich ascites carcinoma measured as survivors on day 9 at 5 mg/kg; 6/6. Type of assay: functional.
Assay [15] relates to Mus musculus. In words: Antitumor activity in CF1 mice bearing Ehrlich ascites carcinoma measured as survivors on day 9 at 8 mg/kg; 6/6. Format: functional. The essentials:
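Male CF1 mice (22–25 g) were given 2 × 10⁶ Ehrlich carcinoma cells ip on day 0. Compounds were dosed ip on days 1–8 in 0.05% Tween 80 or in 5% absolute EtOH in 0.05% Tween 80, with vehicle-treated controls. Mice were killed on day 9, and ascites volume and ascrit (packed cell volume) were measured per mouse.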

Assay [16] has as its system Mus musculus. In words: Antitumor activity in CF1 mice bearing Ehrlich ascites carcinoma measured as ascites volume at 8 mg/kg. Type of assay: functional. The essentials: as §1
The test system of assay [17] is Mus musculus. In words: Antitumor activity in CF1 mice bearing Ehrlich ascites carcinoma measured as ascites volume at 10 mg/kg. Type of assay: functional. The method in brief: as §7
Assay [18] concerns Mus musculus. In words: Antitumor activity in CF1 mice bearing Ehrlich ascites carcinoma measured as percentage inhibition at 1 mg/kg; IA= inactive. Format: functional, organism-based. Also on record: dose 1 mg/kg. The essentials:
as §3

For assay [19], the system named is Mus musculus. In words: Antitumor activity in CF1 mice bearing Ehrlich ascites carcinoma measured as percentage inhibition at 3 mg/kg; IA means inactive. Type of assay: functional, organism-based. Further details: dose 3 mg/kg. The essentials: as §5
Assay [20] relates to Mus musculus. In words: Antitumor activity in CF1 mice bearing Ehrlich ascites carcinoma measured as percentage inhibition at 1 mg/kg; IA means inactive. Format: functional, organism-based. Further details: dose 1 mg/kg. The method in brief: as §5
In assay [21] the test system is Mus musculus. In words: Antitumor activity in CF1 mice bearing Ehrlich ascites carcinoma measured as ascites volume at 3 mg/kg. Type of assay: functional. The essentials: as §1
Assay [22] concerns Mus musculus. In words: Antitumor activity in 6 CF1 mice bearing Ehrlich ascites carcinoma measured as survivors on day 9 at 5 mg/kg; 6/6. Format: functional.
Assay [23] concerns Mus musculus. In words: Antitumor activity in CF1 mice bearing Ehrlich ascites carcinoma measured as percent ascrit packed cell volume at 3 mg/kg. Format: functional. The method in brief:
as §1

In assay [24] the test system is Mus musculus. In words: Antitumor activity in 6 CF1 mice bearing Ehrlich ascites carcinoma measured as survivors on day 9 at 8 mg/kg; 5/6. Format: functional.
For assay [25], the system named is Mus musculus. In words: Antitumor activity in 6 CF1 mice bearing Ehrlich ascites carcinoma measured as survivors on day 9 at 1 mg/kg; 6/6. Type of assay: functional.
Assay [26] relates to Mus musculus. In words: Antitumor activity in 6 CF1 mice bearing Ehrlich ascites carcinoma measured as survivors on day 9 at 3 mg/kg; 6/6. Type of assay: functional.
In assay [27] the test system is Mus musculus. The description is as §2. Format: functional. The method in brief:
as §5
The source holds these as a separate data set.

Assay [28] deals with Mus musculus. In words: Average days survived for treated / average days survived for control at 1 (mg/kg); 9.6/9.2. Format: functional.
Assay [29] concerns Mus musculus. In words: Average days survived for treated / average days survived for control at 30 (mg/kg); 3.0/9.2. Format: functional.
The test system of assay [30] is Mus musculus. In words: Antitumor activity in CF1 mice bearing Ehrlich ascites carcinoma measured as survivors on day 9 at 10 mg/kg; 5/6. Type of assay: functional.
For assay [31], the system named is Mus musculus. In words: Average days survived for treated / average days survived for control at 5 (mg/kg); 8.8/9.2. Format: functional.
Assay [32] relates to Mus musculus. In words: Anti tumor activity in mice bearing lymphocytic leukemia P-388 at 5 mg/kg. Type of assay: functional. The essentials:
as §4

For assay [33], the system named is Mus musculus. In words: Anti tumor activity in mice bearing lymphocytic leukemia P-388 at 30 mg/kg. Type of assay: functional. The method in brief: as §4
Assay [34] deals with Mus musculus. In words: Anti tumor activity in mice bearing lymphocytic leukemia P-388 at 10 mg/kg. Type of assay: functional. The essentials:
as §4

Assay [35] deals with Mus musculus. In words: Anti tumor activity in mice bearing lymphocytic leukemia P-388 at 20 mg/kg. Format: functional. The essentials:
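Male BDF1 mice (20–23 g) inoculated ip with 1 × 10⁶ P-388 lymphocytic leukemia cells on day 0. Test agents were given ip once daily on days 1–14, with 0.05% Tween 80 as vehicle for treated and control groups. Read-out is %T/C, the mean days survived by treated over control. Values above 125% were counted as significant. 5-Fluorouracil was the positive control.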

In assay [36] the test system is Mus musculus. In words: Average days survived for treated / average days survived for control at 10 (mg/kg); 6.4/9.2. Format: functional.
Assay [37] relates to Mus musculus. In words: Average days survived for treated / average days survived for control at 20 (mg/kg); 4.8/9.2. Type of assay: functional.

The source made the active and inactive calls. The calls are words filed in the database; no cut-off is given here.

As for `COC1=C(N2CC2)C(=O)c2cnn(C)c2C1=O`, the packed cell volume in the assay with Mus musculus [1] is 36.2%; with Mus musculus [7] it was 39.8%; in the assay with Mus musculus [9], 30.7%; in the assay on Mus musculus [12], 34.6%. The ascites volume was found to be 0.7 ml mouse-1 in the assay with Mus musculus [2], 4.2 ml mouse-1 in the assay on Mus musculus [8], 0.32 ml mouse-1 with Mus musculus [16] and 2.2 ml mouse-1 in the assay on Mus musculus [17]. The inhibition in vivo at 8 mg/kg with Mus musculus [3] stood at 64.1%. In the assay on Mus musculus [4], this compound had a T/C of 109%. The same compound gave an inhibition in vivo at 5 mg/kg in the assay on Mus musculus [5] of 39.4%. The “Average survival (days)” value with Mus musculus [6] is recorded as 10. Moreover, the Survivors in the assay with Mus musculus [10], in the assay with Mus musculus [11], in the assay with Mus musculus [14] and in the assay with Mus musculus [15] was 6 each time. Also, the inhibition result in the assay on Mus musculus [13] and in the assay on Mus musculus [18] was “inactive” each time.

As to `CC(=O)NC1=C(Cl)C(=O)c2[nH]ncc2C1=O`, the inhibition entry with Mus musculus [19] and in the assay on Mus musculus [20] was “inactive” each time. Further, the packed cell volume in the assay with Mus musculus [1] stood at 30.8%; in the assay with Mus musculus [7], 40%; in the assay with Mus musculus [23], 38.1%; in the assay with Mus musculus [12], 20.2%. Further, the ascites volume in the assay with Mus musculus [2] came to 0.33 ml mouse-1; in the assay with Mus musculus [8], 3.6 ml mouse-1; in the assay on Mus musculus [21], 3.6 ml mouse-1; in the assay on Mus musculus [16] it was 1.8 ml mouse-1. The inhibition in vivo at 5 mg/kg in the assay on Mus musculus [5] was 83.2%. Also, the Survivors in the assay on Mus musculus [22] was 6; in the assay with Mus musculus [24], 5; in the assay on Mus musculus [25] it was 6; in the assay with Mus musculus [26], 6. The compound further showed an inhibition in vivo at 8 mg/kg in the assay with Mus musculus [27] of 46.9%.

In the case of `Cn1ncc2c1C(=O)C(Cl)=C(N1CC1)C2=O`, the values for the ascites volume in the assay with Mus musculus [2], in the assay on Mus musculus [8] and in the assay with Mus musculus [17] were 2.5 ml mouse-1, 2 ml mouse-1 and 3.4 ml mouse-1, respectively. Also, the “Average survival (days)” value in the assay with Mus musculus [28] came to 9.6; in the assay with Mus musculus [29], 3; in the assay with Mus musculus [31] it was 8.8; in the assay on Mus musculus [36], 6.4; in the assay with Mus musculus [37], 4.8. For the same compound, the T/C in the assay with Mus musculus [4] worked out at 107%; in the assay on Mus musculus [32] it was 96%; in the assay on Mus musculus [33], 33%; with Mus musculus [34] it was 70%; in the assay on Mus musculus [35], 52%. Also, in the assay with Mus musculus [5], 5 mg/kg produced 5.8% inhibition in vivo. Besides, the packed cell volume with Mus musculus [7] is 35.2%; in the assay on Mus musculus [9], 37.3%; in the assay with Mus musculus [12] it was 41.4%. The Survivors with Mus musculus [30] was 5; with Mus musculus [11], 6; in the assay with Mus musculus [14], 6. The inhibition result in the assay on Mus musculus [13] and with Mus musculus [18] was “inactive” in each case.

For orientation: inhibition in vivo means how much of the control response was suppressed. Low readings indicate little suppression, high ones strong suppression. As usually defined, the T/C is the result in the treated group divided by that in the control group, in per cent.

The record behind these values is ChEMBL document CHEMBL1122443, “Synthesis and antitumor evaluation of selected 5,6-disubstituted 1(2)H-indazole-4,7-diones” (1983).
